# Experimental data from BindingDB's records for doi:10.1021/jm970240y (Sanofi Recherche, 1997).
# Biological target: Integrin alpha-IIb/beta-3 (Homo sapiens, UniProt P08514+P05106)
# Experiment: In vitro inhibition of ADP-induced (2.5 uM) human platelet aggregation.
# Summary of the method: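 Human PRP from citrated blood (0.38% final) of unmedicated donors, spun 1000g 10 min; compound added in DMSO (0.01% final) 1 min before 2.5 μM ADP. Aggregation by Born method, measured as maximum curve height; percent inhibition calculated against vehicle-alone aggregation.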
# Sequence of Integrin alpha-IIb/beta-3 (P05106 27-788 limits assumed): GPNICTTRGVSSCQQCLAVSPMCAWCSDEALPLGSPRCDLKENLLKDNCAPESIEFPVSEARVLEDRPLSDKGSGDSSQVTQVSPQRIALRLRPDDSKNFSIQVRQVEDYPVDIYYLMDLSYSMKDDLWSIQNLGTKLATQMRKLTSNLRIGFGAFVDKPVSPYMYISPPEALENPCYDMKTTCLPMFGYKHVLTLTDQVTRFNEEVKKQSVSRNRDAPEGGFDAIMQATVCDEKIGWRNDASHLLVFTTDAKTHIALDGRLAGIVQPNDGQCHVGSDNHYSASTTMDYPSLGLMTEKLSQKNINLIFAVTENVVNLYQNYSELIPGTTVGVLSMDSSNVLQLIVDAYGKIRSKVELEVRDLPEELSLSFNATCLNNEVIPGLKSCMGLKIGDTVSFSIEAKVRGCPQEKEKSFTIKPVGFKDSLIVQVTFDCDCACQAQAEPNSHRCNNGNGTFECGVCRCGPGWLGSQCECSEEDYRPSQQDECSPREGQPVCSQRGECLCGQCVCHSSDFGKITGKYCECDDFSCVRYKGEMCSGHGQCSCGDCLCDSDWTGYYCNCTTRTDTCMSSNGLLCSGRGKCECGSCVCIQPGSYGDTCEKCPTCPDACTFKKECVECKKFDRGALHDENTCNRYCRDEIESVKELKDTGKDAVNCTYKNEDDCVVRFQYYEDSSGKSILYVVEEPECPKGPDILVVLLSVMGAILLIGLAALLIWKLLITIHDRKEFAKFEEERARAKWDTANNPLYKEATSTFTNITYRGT
# Sequence of Integrin alpha-IIb/beta-3 (P08514 32-887 limits assumed): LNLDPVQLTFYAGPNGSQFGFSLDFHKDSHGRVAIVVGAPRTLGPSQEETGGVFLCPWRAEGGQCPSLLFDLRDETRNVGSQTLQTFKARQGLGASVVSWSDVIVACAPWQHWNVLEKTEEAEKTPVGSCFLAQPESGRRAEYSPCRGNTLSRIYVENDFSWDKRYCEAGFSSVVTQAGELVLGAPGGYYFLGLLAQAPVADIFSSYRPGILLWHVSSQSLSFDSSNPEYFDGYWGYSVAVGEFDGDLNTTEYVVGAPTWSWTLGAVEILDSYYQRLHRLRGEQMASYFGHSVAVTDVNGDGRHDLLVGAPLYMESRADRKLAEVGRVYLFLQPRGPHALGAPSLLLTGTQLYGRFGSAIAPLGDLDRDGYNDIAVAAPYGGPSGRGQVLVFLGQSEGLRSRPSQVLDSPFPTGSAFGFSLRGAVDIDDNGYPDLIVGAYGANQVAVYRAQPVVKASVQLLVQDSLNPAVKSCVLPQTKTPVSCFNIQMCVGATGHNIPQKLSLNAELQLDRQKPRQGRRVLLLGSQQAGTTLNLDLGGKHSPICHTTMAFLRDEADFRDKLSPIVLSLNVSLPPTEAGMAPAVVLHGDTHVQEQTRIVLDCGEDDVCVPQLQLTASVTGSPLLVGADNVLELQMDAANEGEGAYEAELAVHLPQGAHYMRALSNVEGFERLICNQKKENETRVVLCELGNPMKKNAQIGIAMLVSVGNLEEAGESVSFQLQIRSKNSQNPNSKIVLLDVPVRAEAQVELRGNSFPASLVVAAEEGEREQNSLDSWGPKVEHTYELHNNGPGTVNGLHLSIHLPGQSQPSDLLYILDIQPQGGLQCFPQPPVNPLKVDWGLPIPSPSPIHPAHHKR
# Sequence of Integrin alpha-IIb/beta-3 (P08514 891-1039 limits assumed): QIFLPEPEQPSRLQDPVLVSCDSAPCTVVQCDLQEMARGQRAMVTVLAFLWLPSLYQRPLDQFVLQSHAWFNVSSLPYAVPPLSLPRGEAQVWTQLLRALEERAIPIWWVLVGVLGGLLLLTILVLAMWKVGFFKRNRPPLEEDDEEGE
row,IC50,SMILES
1,85 nM,COC(=O)CC(C(=O)O)N1CCC(Nc2nc(-c3ccc(C(=N)N)cc3)cs2)CC1 (configuration not stated) [2-{4-[4-(4-Carbamimidoyl-phenyl)-thiazol-2-ylamino]-piperidin-1-yl}-succinic acid 4-methyl ester]
2,1800 nM,N=C(N)c1ccc(-c2csc(NC3CCN(CCC(=O)O)CC3)n2)cc1 [3-{4-[4-(4-carbamimidoyl-phenyl)-thiazol-2-ylamino]-piperidin-1-yl}-propionic acid]
3,42 nM,N=C(N)c1ccc(-c2csc(NC3CCN(CC(=O)O)CC3)n2)cc1 [{4-[4-(4-Carbamimidoyl-phenyl)-thiazol-2-ylamino]-piperidin-1-yl}-acetic acid]
4,65 nM,N=C(N)c1ccc(-c2csc(NC3CCN(C(C(=O)O)c4ccccc4)CC3)n2)cc1 (configuration not stated) [{4-[4-(4-Carbamimidoyl-phenyl)-thiazol-2-ylamino]-piperidin-1-yl}-phenyl-acetic acid]
5,250 nM,CC(C(=O)O)N1CCC(Nc2nc(-c3ccc(C(=N)N)cc3)cs2)CC1 (configuration not stated) [2-{4-[4-(4-carbamimidoyl-phenyl)-thiazol-2-ylamino]-piperidin-1-yl}-propionic acid]
6,6000 nM,N=C(N)c1ccc(-c2csc(NC3CCN(C(C(=O)O)c4ccccc4Cl)CC3)n2)cc1 (configuration not stated) [4-[4-(4-carbamimidoyl-phenyl)-thiazol-2-ylamino]-piperidin-1-yl}-(2-chloro-phenyl)-acetic acid]
7,> 10000 nM,CC(C)(C(=O)O)N1CCC(Nc2nc(-c3ccc(C(=N)N)cc3)cs2)CC1 [2-{4-[4-(4-Carbamimidoyl-phenyl)-thiazol-2-ylamino]-piperidin-1-yl}-2-methyl-propionic acid]

row,SMILES,IC50
1,CN(c1nc(-c2ccc(C(=N)N)cc2)cs1)C1CCN(CC(=O)O)CC1 [(4-{[4-(4-carbamimidoyl-phenyl)-thiazol-2-yl]-methyl-amino}-piperidin-1-yl)-acetic acid],160 nM
2,N=C(N)c1ccc(-c2csc(N(Cc3ccccc3)C3CCN(CC(=O)O)CC3)n2)cc1 [(4-{Benzyl-[4-(4-carbamimidoyl-phenyl)-thiazol-2-yl]-amino}-piperidin-1-yl)-acetic acid],230 nM
3,N=C(N)c1ccc(-c2csc(N(CCCC(=O)O)C3CCN(CC(=O)O)CC3)n2)cc1 [4-[[4-(4-Carbamimidoyl-phenyl)-thiazol-2-yl]-(1-carboxymethyl-piperidin-4-yl)-amino]-butyric acid],96 nM
4,N=C(N)c1ccc(-c2csc(N(CC(=O)O)C3CCN(CC(=O)O)CC3)n2)cc1 [[[4-(4-Carbamimidoyl-phenyl)-thiazol-2-yl]-(1-carboxymethyl-piperidin-4-yl)-amino]-acetic acid],170 nM
5,N=C(N)c1ccc(-c2csc(N(CCC(=O)O)C3CCN(CC(=O)O)CC3)n2)cc1 [3-[[4-(4-Carbamimidoyl-phenyl)-thiazol-2-yl]-(1-carboxymethyl-piperidin-4-yl)-amino]-propionic acid],46 nM
